# Laboratory results as given in ChEMBL document CHEMBL1152337, “Antimicrobial ambiguine isonitriles from the cyanobacterium Fischerella ambigua” (J Nat Prod, 2009).
# Experiments:
# Bacillus anthracis = experiment: Antimicrobial activity against Bacillus anthracis; format: functional
# In short: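 Compounds tested over 100 µg/mL down to 48.8 ng/mL. MIC taken as the lowest concentration preventing visible bacterial growth.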
# [1] = tested on: Mycobacterium tuberculosis; experiment: Antimicrobial activity against Mycobacterium tuberculosis H37Rv by microplate Alamar blue assay; format: functional
# In short: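 Virulent H37Rv strain in a microplate Alamar blue assay. MIC defined as the lowest concentration giving at least 90% growth inhibition.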
# [2] = tested on: Mycolicibacterium smegmatis; experiment: Antimicrobial activity against Mycobacterium smegmatis by broth microdilution assay; format: functional
# Vero = experiment: Cytotoxicity against african green monkey Vero cells; format: cell-based; details: Chlorocebus sabaeus
# Candida albicans = experiment: Antimicrobial activity against Candida albicans by broth microdilution assay; format: functional
# Staphylococcus aureus = experiment: Antimicrobial activity against Staphylococcus aureus by broth microdilution assay; format: functional
# [3] = Selectivity ratio of MIC for Mycobacterium tuberculosis H37Rv to MIC for Bacillus anthracis; format: functional
Compound,MIC (Bacillus anthracis) [µM],MIC [1] [µM],MIC [2] [µM],IC50 (Vero) [µM],MIC (Candida albicans) [µM],MIC (Staphylococcus aureus) [µM],Ratio [3]
[C-]#[N+][C@@H]1[C@@H]2c3c(C(C)(C)C=C)[nH]c4cccc(c34)C(C)(C)[C@H]2C[C@@H](Cl)[C@]1(C)C=C [AMBIGUINE A ISONITRILE],1,46.7,14.8,26,< 1,1.8,–
[C-]#[N+][C@H]1[C@@](C)(C=C)[C@H](Cl)C[C@@H]2C(C)(C)c3cccc4[nH]c(C(C)(C)C=C)c(c34)[C@]21O [AMBIGUINE B ISONITRILE],3.7,–,27.8,58.6,1.7,10.9,–
[C-]#[N+][C@@H]1[C@]2(O)c3c(C(C)(C)C=C)[nH]c4cccc(c34)C(C)(C)[C@H]2CC[C@]1(C)C=C [AMBIGUINE C ISONITRILE],16.1,7,59.6,78.3,< 1,7.4,–
[C-]#[N+][C@]12[C@H]3O[C@H]3C(C)(C)c3[nH]c4cccc5c4c3[C@]1(O)[C@H](C[C@@H](Cl)[C@]2(C)C=C)C5(C)C [AMBIGUINE E ISONITRILE],3.6,21,1.4,42.6,< 0.9,1.5,–
[C-]#[N+][C@]12[C@@H](O)[C@H](O)C(C)(C)c3[nH]c4cccc5c4c3[C@]1(O)[C@H](C[C@@H](Cl)[C@]2(C)C=C)C5(C)C [AMBIGUINE F ISONITRILE],–,61.2,–,57.9,–,–,–
[C-]#[N+][C@]12C=CC(C)(C)c3[nH]c4cccc5c4c3[C@]1(O)[C@H](C[C@@H](Cl)[C@]2(C)C=C)C5(C)C [AMBIGUINE K ISONITRILE],7.4,6.6,23.7,53.2,< 0.9,4.6,–
[C-]#[N+][C@]12C=CC(C)(C)c3[nH]c4cccc5c4c3[C@]1(O)[C@H](CC[C@]2(C)C=C)C5(C)C [AMBIGUINE L ISONITRILE],16.2,11.7,29.3,44.6,< 1,10.5,–
[C-]#[N+][C@]12C[C@@H](O)C(C)(C)c3[nH]c4cccc5c4c3[C@]1(O)[C@H](C[C@@H](Cl)[C@]2(C)C=C)C5(C)C [AMBIGUINE M ISONITRILE],28.5,7.5,25.8,79.8,1.1,4.7,–
[C-]#[N+][C@]12C[C@@H](O)C(C)(C)c3[nH]c4cccc5c4c3[C@]1(O)[C@H](CC[C@]2(C)C=C)C5(C)C [AMBIGUINE N ISONITRILE],30.9,27.1,48.8,118,< 1,5.5,–
[C-]#[N+][C@]12[C@H](O)C(=O)C(C)(C)c3[nH]c4cccc5c4c3[C@]1(O)[C@H](C[C@@H](Cl)[C@]2(C)C=C)C5(C)C [AMBIGUINE O ISONITRILE],13.8,–,–,80.7,–,–,–
O=C(O)c1cn(C2CC2)c2cc(N3CCNCC3)c(F)cc2c1=O [CIPROFLOXACIN],0.2,–,–,–,–,–,–
[C-]#[N+][C@@H]1[C@@H]2c3c[nH]c4cccc(c34)C(C)(C)[C@H]2C[C@@H](Cl)[C@]1(C)C=C [HAPALINDOLE G],> 128,6.8,34,> 128,> 128,> 128,50
[C-]#[N+][C@@H]1[C@H]2c3c[nH]c4cccc(c34)C(C)(C)[C@@H]2CC[C@]1(C)C=C [HAPALINDOLE H],> 128,58.8,39.6,> 128,5.1,> 128,–
CC(=O)N1CCN(c2ccc(OCC3COC(Cn4ccnc4)(c4ccc(Cl)cc4Cl)O3)cc2)CC1 (stereo not given) [KETOCONAZOLE],–,–,–,–,0.03,–,–
COc1c(N2C[C@@H]3CCCN[C@@H]3C2)c(F)cc2c(=O)c(C(=O)O)cn(C3CC3)c12 [MOXIFLOXACIN],–,–,0.7,–,–,–,–
CO[C@H]1/C=C/O[C@@]2(C)Oc3c(C)c(O)c4c(O)c(c(/C=N/N5CCN(C)CC5)c(O)c4c3C2=O)NC(=O)/C(C)=C\C=C\[C@H](C)[C@H](O)[C@@H](C)[C@@H](O)[C@@H](C)[C@H](OC(C)=O)[C@@H]1C [RIFAMPIN],–,0.1,–,97.9,–,–,–
GENTAMICIN,–,–,–,–,–,1.4,–
